# Reference: ChEMBL document CHEMBL3232927 (J Med Chem, 2014)
# What was measured:
# MDA-MB-231 = test: Cytotoxicity against human MDA-MB-231 cells after 72 hrs by MTT assay; assay type: functional, cell-based; conditions: MDA-MB-231, 72 h
# Outline: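 MDA-MB-231 cells grown in MEM with 10% FBS and 1% pen/strep at 37 °C, seeded at 8000 cells/well in MEM with 5% FBS. 10 mM DMSO stocks were serially diluted in MEM/5% FBS: 1–10 000 nM for PTX-silicates, 0.1–1000 for DTX-silicates. Exposure 72 h, then MTT added and absorbance at 490 nm read at 60 min. IC50 from nonlinear regression of log concentration vs response; median of the IC50 distribution within the 95% confidence interval.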
# [1] = Half life of the compound at C7 position in acetone-d6/D2O/CF3CO2H at 0.01 M by NMR spectroscopy analysis; assay type: physicochemical
# Outline: (§1)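 Silicates dissolved in acetone/water 10:1 (v/v) containing 1% TFA (measured pH 1.2) at ambient temperature. Silicate ester cleavage followed over time by NMR spectroscopy.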
# [2] = Retention time of the compound up to by LC/MS analysis; assay type: physicochemical
# Outline: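 Reversed-phase LC/MS on a C18 (ODS) column, 5 μm, 4.6 × 150 mm, flow 1 mL/min. Gradient from 56/44 to 98/2 methanol/water containing 15 mM NH4OAc over 15 min, then a final hold.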
# [3] = Half life of the compound at C2 position in acetone-d6/D2O/CF3CO2H at 0.01 M by NMR spectroscopy analysis; assay type: physicochemical; outline: as §1
Compound,t1/2 [1] [min],Retention_time [2] [min],t1/2 [3] [min],IC50 (MDA-MB-231) [nM]
CC(=O)O[C@H]1C(=O)[C@]2(C)[C@@H](O[Si](OC(C)C)(OC(C)C)OC(C)C)C[C@H]3OC[C@@]3(OC(C)=O)[C@H]2[C@H](OC(=O)c2ccccc2)[C@]2(O)C[C@H](OC(=O)[C@H](O)[C@@H](NC(=O)c3ccccc3)c3ccccc3)C(C)=C1C2(C)C,1700,16.4,,260
CCO[Si](OCC)(OCC)O[C@H]1C[C@H]2OC[C@@]2(OC(C)=O)[C@H]2[C@H](OC(=O)c3ccccc3)[C@]3(O)C[C@H](OC(=O)[C@H](O[Si](OCC)(OCC)OCC)[C@@H](NC(=O)c4ccccc4)c4ccccc4)C(C)=C([C@@H](OC(C)=O)C(=O)[C@]12C)C3(C)C,33,16.6,4.6,12
CC(=O)O[C@@]12CO[C@@H]1C[C@H](O)[C@@]1(C)C(=O)[C@H](O)C3=C(C)[C@@H](OC(=O)[C@H](O)[C@@H](NC(=O)OC(C)(C)C)c4ccccc4)C[C@@](O)([C@@H](OC(=O)c4ccccc4)[C@H]21)C3(C)C.O.O.O [DOCETAXEL],,10.9,,1
CCO[Si](O[C@@H](C(=O)O[C@H]1C[C@@]2(O)[C@@H](OC(=O)c3ccccc3)[C@@H]3[C@]4(OC(C)=O)CO[C@@H]4C[C@H](O)[C@@]3(C)C(=O)[C@H](OC(C)=O)C(=C1C)C2(C)C)[C@@H](NC(=O)c1ccccc1)c1ccccc1)(OC(C)(C)C)OC(C)(C)C,,16.1,12000,260
CC(=O)O[C@H]1C(=O)[C@@]2(C)[C@H]([C@H](OC(=O)c3ccccc3)[C@]3(O)C[C@H](OC(=O)[C@H](O[Si](OC(C)C)(OC(C)C)OC(C)C)[C@@H](NC(=O)c4ccccc4)c4ccccc4)C(C)=C1C3(C)C)[C@]1(OC(C)=O)CO[C@@H]1C[C@@H]2O,,15.4,120,4.2
CC[Si](CC)(CC)O[C@@H](C(=O)O[C@H]1C[C@@]2(O)[C@@H](OC(=O)c3ccccc3)[C@@H]3[C@]4(OC(C)=O)CO[C@@H]4C[C@H](O)[C@@]3(C)C(=O)[C@H](OC(C)=O)C(=C1C)C2(C)C)[C@@H](NC(=O)c1ccccc1)c1ccccc1,,15.4,,220
CCCCCCCCO[Si](OCCCCCCCC)(OCCCCCCCC)O[C@H]1C[C@H]2OC[C@@]2(OC(C)=O)[C@H]2[C@H](OC(=O)c3ccccc3)[C@]3(O)C[C@H](OC(=O)[C@H](O[Si](OCCCCCCCC)(OCCCCCCCC)OCCCCCCCC)[C@@H](NC(=O)c4ccccc4)c4ccccc4)C(C)=C([C@@H](OC(C)=O)C(=O)[C@]12C)C3(C)C,200,,18,280
CC(=O)O[C@H]1C(=O)[C@@]2(C)[C@H]([C@H](OC(=O)c3ccccc3)[C@]3(O)C[C@H](OC(=O)[C@H](O[Si](OC(C)=O)(OC(C)(C)C)OC(C)(C)C)[C@@H](NC(=O)c4ccccc4)c4ccccc4)C(C)=C1C3(C)C)[C@]1(OC(C)=O)CO[C@@H]1C[C@@H]2O,,,35,
CCO[Si](OCC)(OCC)O[C@@H](C(=O)O[C@H]1C[C@@]2(O)[C@@H](OC(=O)c3ccccc3)[C@@H]3[C@]4(OC(C)=O)CO[C@@H]4C[C@H](O)[C@@]3(C)C(=O)[C@H](O)C(=C1C)C2(C)C)[C@@H](NC(=O)OC(C)(C)C)c1ccccc1,,14.1,11,2.5
CCCCCCCCO[Si](OCCCCCCCC)(OCCCCCCCC)O[C@H]1C[C@H]2OC[C@@]2(OC(C)=O)[C@H]2[C@H](OC(=O)c3ccccc3)[C@]3(O)C[C@H](OC(=O)[C@H](O)[C@@H](NC(=O)c4ccccc4)c4ccccc4)C(C)=C([C@@H](OC(C)=O)C(=O)[C@]12C)C3(C)C,150,24.6,,290
CCO[Si](OCC)(OCC)O[C@@H](C(=O)O[C@H]1C[C@@]2(O)[C@@H](OC(=O)c3ccccc3)[C@@H]3[C@]4(OC(C)=O)CO[C@@H]4C[C@H](O)[C@@]3(C)C(=O)[C@H](OC(C)=O)C(=C1C)C2(C)C)[C@@H](NC(=O)c1ccccc1)c1ccccc1,,13.8,3.7,8.3
CCO[Si](OCC)(OCC)O[C@H]1C[C@H]2OC[C@@]2(OC(C)=O)[C@H]2[C@H](OC(=O)c3ccccc3)[C@]3(O)C[C@H](OC(=O)[C@H](O)[C@@H](NC(=O)c4ccccc4)c4ccccc4)C(C)=C([C@@H](OC(C)=O)C(=O)[C@]12C)C3(C)C,30,14.6,,18

# Now from value to compound, other results behind:
t1/2 [1] [min],Retention_time [2] [min],t1/2 [3] [min],Compound,IC50 (MDA-MB-231) [nM]
,10.5,,CC(=O)O[C@H]1C(=O)[C@@]2(C)[C@H]([C@H](OC(=O)c3ccccc3)[C@]3(O)C[C@H](OC(=O)[C@H](O)[C@@H](NC(=O)c4ccccc4)c4ccccc4)C(C)=C1C3(C)C)[C@]1(OC(C)=O)CO[C@@H]1C[C@@H]2O [PACLITAXEL],5.6
,16.4,13600,CCO[Si](O[C@@H](C(=O)O[C@H]1C[C@@]2(O)[C@@H](OC(=O)c3ccccc3)[C@@H]3[C@]4(OC(C)=O)CO[C@@H]4C[C@H](O)[C@@]3(C)C(=O)[C@H](O)C(=C1C)C2(C)C)[C@@H](NC(=O)OC(C)(C)C)c1ccccc1)(OC(C)(C)C)OC(C)(C)C,430
,24.5,69000,CC(=O)O[C@H]1C(=O)[C@@]2(C)[C@H]([C@H](OC(=O)c3ccccc3)[C@]3(O)C[C@H](OC(=O)[C@H](O[Si](OC4CC(C)CCC4C(C)C)(OC4CC(C)CCC4C(C)C)OC4CC(C)CCC4C(C)C)[C@@H](NC(=O)c4ccccc4)c4ccccc4)C(C)=C1C3(C)C)[C@]1(OC(C)=O)CO[C@@H]1C[C@@H]2O (stereo partly specified),590
,22.1,12,CCCCCCCCO[Si](OCCCCCCCC)(OCCCCCCCC)O[C@@H](C(=O)O[C@H]1C[C@@]2(O)[C@@H](OC(=O)c3ccccc3)[C@@H]3[C@]4(OC(C)=O)CO[C@@H]4C[C@H](O)[C@@]3(C)C(=O)[C@H](OC(C)=O)C(=C1C)C2(C)C)[C@@H](NC(=O)c1ccccc1)c1ccccc1,7
1500,18.9,130,CC(=O)O[C@H]1C(=O)[C@]2(C)[C@@H](O[Si](OC(C)C)(OC(C)C)OC(C)C)C[C@H]3OC[C@@]3(OC(C)=O)[C@H]2[C@H](OC(=O)c2ccccc2)[C@]2(O)C[C@H](OC(=O)[C@H](O[Si](OC(C)C)(OC(C)C)OC(C)C)[C@@H](NC(=O)c3ccccc3)c3ccccc3)C(C)=C1C2(C)C,1600
,15.9,260,CC(=O)O[C@@]12CO[C@@H]1C[C@H](O)[C@@]1(C)C(=O)[C@H](O)C3=C(C)[C@@H](OC(=O)[C@H](O[Si](OC(C)C)(OC(C)C)OC(C)C)[C@@H](NC(=O)OC(C)(C)C)c4ccccc4)C[C@@](O)([C@@H](OC(=O)c4ccccc4)[C@H]21)C3(C)C,0.2
